Active and inactive are the calls of the source. The rule behind the calls is not given here.
What was measured:
SK-BR-3 [1] = experiment: Induction of apoptosis in SK-BR-3 cells at 5 uM; assay type: functional, cell-based; settings: Homo sapiens
Procedure, shortened: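 Cells plated at 0.5 × 10⁴ to 1 × 10⁴ per well in custom medium and left to adhere overnight. Treated 24 h at 5 µM in defined medium, triplicate. After fixation, DNA in apoptotic cells denatured by formamide plus heat. Single-stranded DNA detected by monoclonal antibody ELISA with ABTS, absorbance at 405 nm.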

SK-BR-3 [2] = experiment: Decrease in CYP19 gene expression in SK-BR-3 cells at 5 uM; assay type: functional, cell-based; settings: Homo sapiens
Procedure, shortened: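 SK-BR-3 cells grown to subconfluency, switched to defined DMEM/F12 medium (human albumin, transferrin, insulin), then exposed 24 h at 5 µM. Total RNA by TRIzol, DNase I-treated, reverse-transcribed with random hexamers (Superscript II, 42 °C 50 min). Taqman real-time PCR with 600 nM CYP19 primers, 50 cycles. CYP19 normalized to 18S rRNA, n = 9, unpaired t test vs control.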

SMILES	Activity (SK-BR-3 [1])	Activity (SK-BR-3 [2])
Cc1ccc(COc2cc([N+](=O)[O-])ccc2N(C)S(C)(=O)=O)cc1	inactive	
CN(c1ccc([N+](=O)[O-])cc1OCc1ccc2ccccc2c1)S(C)(=O)=O	inactive	Active
CN(c1ccc([N+](=O)[O-])cc1OCc1ccc([N+](=O)[O-])cc1)S(C)(=O)=O	inactive	Active
CN(c1ccc([N+](=O)[O-])cc1OCc1ccccc1)S(C)(=O)=O	inactive	Active
CS(=O)(=O)Nc1ccc([N+](=O)[O-])cc1OCCc1ccccc1		inactive
CN(c1ccc([N+](=O)[O-])cc1OCc1ccc(F)cc1)S(C)(=O)=O	inactive	Active
CN(c1ccc([N+](=O)[O-])cc1OCc1ccccc1-c1ccccc1)S(C)(=O)=O	inactive	Active

From ChEMBL document CHEMBL1142944, “Synthesis and biological evaluation of selective aromatase expression regulators in breast cancer cells” (J Med Chem, 2007)
